Assay results taken from PMC6957252 (Bioorganic & medicinal chemistry, 2016).

How the values were obtained:
[1] = biological target: human TRPV1 heterologously expressed in Chinese hamster ovary (CHO) cells (Homo sapiens, UniProt Q8NER1); format: cell-based
How it was run: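 45Ca2+ uptake in CHO cells heterologously expressing human TRPV1. […] Ki is calculated to account for competition between capsaicin and antagonist. In agonist mode, 300 nM capsaicin (saturating) defines maximal response, and absence or weakness of uptake is scored as no or weak effect. Values are mean ± SEM of at least three experiments.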

[2] = in vivo; cited from earlier work
[3] = neuropathic pain model; cited from earlier work
[4] = biological target: human TRPV1 (Homo sapiens, UniProt Q8NER1); assay: binding competition assay with [3H]RTX; settings: ratio of Ki versus 1S
Chain of human TRPV1 (Q8NER1 whole entry): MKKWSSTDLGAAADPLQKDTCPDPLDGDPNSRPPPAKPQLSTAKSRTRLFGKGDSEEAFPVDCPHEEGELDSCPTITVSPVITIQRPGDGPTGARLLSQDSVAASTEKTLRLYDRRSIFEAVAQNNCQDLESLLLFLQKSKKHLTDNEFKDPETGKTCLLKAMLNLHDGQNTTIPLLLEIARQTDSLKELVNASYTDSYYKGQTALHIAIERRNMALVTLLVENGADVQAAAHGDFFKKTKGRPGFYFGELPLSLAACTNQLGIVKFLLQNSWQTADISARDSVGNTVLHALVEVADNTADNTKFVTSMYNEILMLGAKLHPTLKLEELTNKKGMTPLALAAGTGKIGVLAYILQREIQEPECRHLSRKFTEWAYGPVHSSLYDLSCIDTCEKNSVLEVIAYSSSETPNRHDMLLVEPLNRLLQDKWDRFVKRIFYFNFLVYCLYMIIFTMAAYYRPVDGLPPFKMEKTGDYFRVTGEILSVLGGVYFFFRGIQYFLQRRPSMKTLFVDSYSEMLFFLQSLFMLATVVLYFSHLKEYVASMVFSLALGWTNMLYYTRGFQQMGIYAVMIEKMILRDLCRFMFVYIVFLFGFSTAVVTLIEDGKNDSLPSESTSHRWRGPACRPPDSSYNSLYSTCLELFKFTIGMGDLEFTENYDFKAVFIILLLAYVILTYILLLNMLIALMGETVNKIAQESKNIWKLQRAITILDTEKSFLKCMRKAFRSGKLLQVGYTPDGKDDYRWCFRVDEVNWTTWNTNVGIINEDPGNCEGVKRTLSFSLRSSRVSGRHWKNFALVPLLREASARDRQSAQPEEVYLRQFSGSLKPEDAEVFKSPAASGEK
How it was run: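 Competition binding of [3H]RTX to human TRPV1 heterologously expressed in CHO cells. Binding affinity reported as Ki. Values are mean ± SEM of at least three experiments.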

Chain of human TRPV1 heterologously expressed in Chinese hamster ovary (CHO) cells (Q8NER1 whole entry): as above

COc1ccc(CN(c2nc(C(F)(F)F)ccc2CNC(=O)C(C)c2ccc(NS(C)(=O)=O)c(F)c2)S(=O)(=O)c2ccccc2)cc1 (stereo not shown) [Compound 19, 2-(3-Fluoro-4-(methylsulfonamido)phenyl)-N-((2-(N-(4-methoxybenzyl)phenyl-sulfonamido)-6-(trifluoromethyl)pyridin-3-yl)methyl)propanamide]
fold more potent antagonism than 12 ([1]; ratio of Ki(ant) versus 12): ca. 3 fold

CC(C(=O)NCc1ccc(C(F)(F)F)nc1NS(=O)(=O)c1ccccc1)c1ccc(NS(C)(=O)=O)c(F)c1 (stereo not shown) [Compound 6, 2-(3-Fluoro-4-(methylsulfonamido)phenyl)-N-((2-(phenylsulfonamido)-6-(triflu-oromethyl)pyridin-3-yl)methyl)propanamide]
activity on hTRPV1 (in words) ([1]; binding affinity and antagonism, Table 1 series): little activity

CC1CCN(c2nc(C(F)(F)F)ccc2CNC(=O)C(C)c2ccc(NS(C)(=O)=O)c(F)c2)CC1 (stereo not shown) [Compound 1]
effect on capsaicin-induced hypothermia [2]: blocked capsaicin-induced hypothermia
antiallodynic activity [3]: potent antiallodynic activity

CC(C(=O)NCc1ccc(C(F)(F)F)nc1N(Cc1ccccc1)S(=O)(=O)c1ccccc1)c1ccc(NS(C)(=O)=O)c(F)c1 (stereo not shown) [Compound 12, N-((2-(N-Benzylphenylsulfonamido)-6-(trifluoromethyl)pyridin-3-yl)methyl)-2-(3-fluoro-4-(methylsulfonamido)phenyl)propanamide]
fold reduction in antagonism compared to lead compound 1 ([1]; ratio of Ki(ant) versus compound 1): 2.5 fold

C[C@H](C(=O)NCc1ccc(C(F)(F)F)nc1N(Cc1ccccc1)S(=O)(=O)c1ccccc1)c1ccc(NS(C)(=O)=O)c(F)c1 [Compound 12S, (S)-N-((2-(N-Benzylphenylsulfonamido)-6-(trifluoromethyl)pyridin-3-yl)methyl)-2-(3-fluoro-4-(methylsulfonamido)phenyl)propanamide]
fold increase in binding affinity compared to 1S [4]: 5 fold
fold decrease in antagonism compared to 1S ([1]; ratio of Ki(ant) versus 1S): 1.5 fold
